Experimental data taken from ChEMBL document CHEMBL1125247, “Muscarinic cholinergic agonists and antagonists of the 3-(3-alkyl-1,2,4-oxadiazol-5-yl)-1,2,5,6-tetrahydropyridine type. Synthesis and structure-activity relationships” (J Med Chem, 1991).
Each block holds one molecule with its values, some of them ahead of it.

How the values were obtained:
[1] = biological target: Muscarinic acetylcholine receptor; test: (§1) Agonist activity at muscarinic acetylcholine receptor in isolated guinea pig ileum.; type: functional, tissue-based, Cavia porcellus
Outline: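 Isolated ileum in Tyrode solution. Cumulative-free sequential agonist dose-response curves, 30-s contact time per dose. Contraction read out; EC50 derived from the curves. Efficacy expressed as percent of maximal contraction relative to the full agonist acetylcholine.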

[2] = biological target: Muscarinic acetylcholine receptor (Cavia porcellus); test: Antagonistic activity at muscarinic acetylcholine receptor in isolated guinea pig ileum.
[3] = biological target: Muscarinic acetylcholine receptor; test: In vitro binding affinity to muscarinic acetylcholine receptor site in rat brain assayed using [3H]oxotremorine-M as the radioligand.; type: tissue-based
[4] = biological target: Muscarinic acetylcholine receptor; test: In Vitro binding affinity to the muscarinic acetylcholine receptor site in rat brain by using [3H]QNB as the radioligand.; type: tissue-based
[5] = biological target: Muscarinic acetylcholine receptor (Rattus norvegicus) (UniProt P08482+P08483+P08485+P08911+P10980)
[6] = biological target: Muscarinic acetylcholine receptor; test: as §1; type: functional, tissue-based, Cavia porcellus; remark: listed apart in the source
[7] = biological target: Muscarinic acetylcholine receptor M3 (Cavia porcellus) (UniProt Q8VH26); test: Antagonist activity at muscarinic acetylcholine receptor in isolated guinea pig ileum.; type: functional, tissue-based
Sequence of Muscarinic acetylcholine receptor M3 (Cavia porcellus) (Q8VH26 1-587): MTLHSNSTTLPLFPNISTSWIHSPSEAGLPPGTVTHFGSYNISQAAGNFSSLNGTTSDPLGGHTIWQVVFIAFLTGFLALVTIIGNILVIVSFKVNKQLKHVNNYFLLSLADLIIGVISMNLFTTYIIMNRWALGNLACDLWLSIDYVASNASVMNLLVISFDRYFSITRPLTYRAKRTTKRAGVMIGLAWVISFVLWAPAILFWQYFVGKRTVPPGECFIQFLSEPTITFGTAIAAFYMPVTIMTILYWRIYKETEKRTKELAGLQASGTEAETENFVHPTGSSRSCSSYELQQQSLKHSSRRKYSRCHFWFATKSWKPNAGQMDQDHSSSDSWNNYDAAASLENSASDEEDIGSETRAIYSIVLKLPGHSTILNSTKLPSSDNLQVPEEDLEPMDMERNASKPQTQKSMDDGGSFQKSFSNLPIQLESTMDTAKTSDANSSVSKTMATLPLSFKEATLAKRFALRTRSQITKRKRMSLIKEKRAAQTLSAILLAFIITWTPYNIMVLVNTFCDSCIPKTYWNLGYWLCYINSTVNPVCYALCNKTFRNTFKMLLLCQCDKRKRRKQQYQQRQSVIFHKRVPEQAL
Outline: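 Isolated guinea pig ileum in tyrode solution; agonist dose-response curves built sequentially with 30-s contact time. Antagonist added to the tyrode 5 min before agonist responses were retested. K_B from regression analysis using at least four points, n = 4-8 per point.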

[8] = biological target: Muscarinic acetylcholine receptor (Cavia porcellus); test: Antagonist activity at muscarinic acetylcholine receptor in isolated guinea pig ileum.

Structure (SMILES): CN1CCC=C(c2nc(C3CCC3)no2)C1.O=C(O)C(=O)O
EC50 [1]: > 30000 nM
Kb [2]: 650 nM
IC50 [3]: 191 nM
IC50 [4]: 12900 nM
Muscarinic agonist index [5]: 11

Structure (SMILES): Cc1noc(C2=CCCN(C)C2)n1.O=C(O)C(=O)O
EC50 [6]: 32 nM
IC50 [3]: 12.3 nM
IC50 [4]: 41000 nM
Muscarinic agonist index [5]: 540

Structure (SMILES): CCCc1nc(C2=CCCN(C)C2)no1.O=C(O)C(=O)O
EC50 [6]: > 30000 nM
IC50 [3]: 681 nM
IC50 [4]: 88000 nM
Kb [7]: 3380 nM
Muscarinic agonist index [5]: 80

Structure (SMILES): CCCCc1noc(C2=CC(C)CNC2)n1 (configuration not stated)
EC50 [6]: > 30000 nM
IC50 [3]: 685 nM
IC50 [4]: 64300 nM
Muscarinic agonist index [5]: 15

Structure (SMILES): COCc1noc(C2=CCCN(C)C2)n1.O=C(O)C(=O)O
EC50 [6]: 420 nM
IC50 [3]: 43.5 nM
IC50 [4]: 66900 nM
Muscarinic agonist index [5]: 249

Structure (SMILES): CCCCc1noc(C2=CCCN(CC)C2)n1
EC50 [6]: > 30000 nM
IC50 [3]: 86.2 nM
IC50 [4]: 20600 nM
Kb [7]: 700 nM
Muscarinic agonist index [5]: 39

Structure (SMILES): CCc1nc(C2=CCCN(C)C2)no1.O=C(O)C(=O)O
EC50 [6]: > 30000 nM
IC50 [3]: 954 nM
Kb [8]: 5750 nM
IC50 [4]: 156000 nM
Muscarinic agonist index [5]: 26

Structure (SMILES): CN1CCC=C(c2nc(C3CC3)no2)C1.O=C(O)C(=O)O
EC50 [6]: > 30000 nM
IC50 [3]: 78 nM
IC50 [4]: 6800 nM
Kb [7]: 150 nM
Muscarinic agonist index [5]: 14

Structure (SMILES): CCCCCCCCc1noc(C2=CCCN(C)C2)n1.O=C(O)C(=O)O
EC50 [6]: 1460 nM
IC50 [3]: 59.9 nM
IC50 [4]: 11000 nM
Muscarinic agonist index [5]: 30

Structure (SMILES): CCCCc1noc(C2=CCCNC2)n1
EC50 [6]: 320 nM
IC50 [3]: 12.1 nM
IC50 [4]: 25300 nM
Muscarinic agonist index [5]: 339

Structure (SMILES): Cc1nc(C2=CCCN(C)C2)no1.O=C(O)C(=O)O
EC50 [6]: > 30000 nM
IC50 [3]: 955 nM
Kb [8]: 8000 nM
IC50 [4]: 401000 nM
Muscarinic agonist index [5]: 68

Structure (SMILES): CN1CCC=C(c2nc(CC3CC3)no2)C1.O=C(O)C(=O)O
EC50 [6]: 1000 nM
IC50 [3]: 7.8 nM
IC50 [4]: 11300 nM
Muscarinic agonist index [5]: 235

Structure (SMILES): CCCCc1noc(C2=CCC3CCC2N3C)n1 (configuration not stated)
EC50 [6]: > 30000 nM
IC50 [3]: 181 nM
IC50 [4]: 8900 nM
Kb [7]: 220 nM
Muscarinic agonist index [5]: 8

Structure (SMILES): CCCc1noc(C2=CCCN(C)C2)n1.O=C(O)C(=O)O
EC50 [6]: 100 nM
IC50 [3]: 6.3 nM
IC50 [4]: 17400 nM
Muscarinic agonist index [5]: 447

Structure (SMILES): CCc1noc(C2=CCCN(C)C2)n1.O=C(O)C(=O)O
EC50 [6]: 200 nM
IC50 [3]: 11 nM
IC50 [4]: 35300 nM
Muscarinic agonist index [5]: 520

Structure (SMILES): CCCCc1noc(C2CN3CCC2CC3)n1 (configuration not stated)
EC50 [1]: > 30000 nM
IC50 [3]: 58.5 nM
IC50 [4]: 1500 nM
Kb [7]: 70 nM
Muscarinic agonist index [5]: 4

Results, then the molecule that gave them:

EC50 [6]: > 30000 nM
IC50 [3]: 145 nM
IC50 [4]: 10200 nM
Kb [7]: 130 nM
Muscarinic agonist index [5]: 11
Structure (SMILES): CCCCc1noc(C2=CCC(C)N(C)C2)n1 (configuration not stated)

EC50 [6]: > 30000 nM
IC50 [3]: > 850 nM
IC50 [4]: 16000 nM
Kb [7]: 160 nM
Muscarinic agonist index [5]: < 3
Structure (SMILES): CN1CCC=C(c2nc(C3CCCCCC3)no2)C1.O=C(O)C(=O)O

EC50 [6]: 1280 nM
IC50 [3]: 107 nM
IC50 [4]: 42800 nM
Muscarinic agonist index [5]: 65
Structure (SMILES): CCOCCc1noc(C2=CCCN(C)C2)n1.O=C(O)C(=O)O

EC50 [6]: 150 nM
IC50 [3]: 14.1 nM
IC50 [4]: 15800 nM
Muscarinic agonist index [5]: 181
Structure (SMILES): CCCCc1noc(C2=CCCN(C)C2)n1.O=C(O)C(=O)O

EC50 [6]: > 30000 nM
IC50 [3]: 102 nM
IC50 [4]: 10800 nM
Kb [7]: 1550 nM
Muscarinic agonist index [5]: 15
Structure (SMILES): CN1CCC=C(c2nc(C3CCCC3)no2)C1.O=C(O)C(=O)O

EC50 [6]: > 30000 nM
IC50 [3]: 286 nM
IC50 [4]: 9000 nM
Kb [7]: 200 nM
Muscarinic agonist index [5]: 5
Structure (SMILES): CN1CCC=C(c2nc(C(C)(C)C)no2)C1.O=C(O)C(=O)O

EC50 [6]: 620 nM
IC50 [3]: 36.9 nM
IC50 [4]: 6700 nM
Muscarinic agonist index [5]: 29
Structure (SMILES): CCCCCc1noc(C2=CCCN(C)C2)n1.O=C(O)C(=O)O

EC50 [6]: > 30000 nM
IC50 [3]: 182 nM
IC50 [4]: 15800 nM
Kb [7]: 200 nM
Muscarinic agonist index [5]: 14
Structure (SMILES): CC(C)c1noc(C2=CCCN(C)C2)n1.O=C(O)C(=O)O

EC50 [6]: 720 nM
IC50 [3]: 144 nM
IC50 [4]: 41500 nM
Muscarinic agonist index [5]: 47
Structure (SMILES): COCCc1noc(C2=CCCN(C)C2)n1.O=C(O)C(=O)O

EC50 [6]: 130 nM
IC50 [3]: 28.3 nM
IC50 [4]: 9100 nM
Muscarinic agonist index [5]: 52
Structure (SMILES): CCCCCCCc1noc(C2=CCCN(C)C2)n1.O=C(O)C(=O)O
